# Assay results: PubChem BioAssay AID504502 (Broad Institute, 2011)
# Activity calls are given as the source filed them.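 The calls were made as follows: active = compounds whose fitted half-maximal growth inhibition concentration is at most ten times the top tested dose; inconclusive = flat curve with 30 to 70% inhibition, or poor fit; inactive = the rest.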
# Key:
# [1] = test system: C. albicans CaCi-2 + fluconazole, Alamar Blue growth, 48 h; assay: antifungal growth reduction in resistant isolate – CaCi-2, fluconazole present, retest, powder, set 6, confirmation (AID 504502)
# How it was run: (§1)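 Signal: Alamar Blue fluorescence at 1:200 final, excitation 544 nm, emission 590 nm | Test system: Fluconazole-resistant Candida albicans strain CaCi-2 | Quantity: Fungal inoculum at starting OD600 of 0.00015 | Probe or stimulus: Fluconazole 8 µg/mL | Buffer or medium: Defined RPMI medium with MOPS buffer | Times: 48 h growth at 37 °C, 2 h dye step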
# [2] = as above; details: C. albicans CaCi-2 + fluconazole, Alamar Blue growth, 48 h; at 12 µM (top of the series)
# How it was run: as §1
Compound,AC50 [1],"activity change, negative = inhibition [2]"
O=C(Cn1c2ccc(F)cc2c2nc3n(c(=O)c21)CCS3)N1CCC(F)(F)C1,717 nM,–
COC(=O)Cn1nc(-c2cccc(OC)c2)c2ccccc21,348 nM,–
O=C(O)Cn1c2ccc(F)cc2c2nc3n(c(=O)c21)CCS3,–,0.059% (inactive)
O=C(Cn1c2ccccc2c2nc3n(c(=O)c21)CCS3)N1CCCC1,795 nM,–
COC(=O)n1nc(-c2ccccc2)c2ccccc21,–,10.4% (inactive)
COC(=O)Cn1nc(-c2cnco2)c2ccccc21,–,-10.5% (inactive)
COC(=O)Cn1nc(C2CCCCC2)c2ccccc21,1800 nM,–
CN1CCN(C(=O)Cn2c3ccccc3c3nc4n(c(=O)c32)CCS4)CC1,4740 nM,–
COC(=O)Cn1nc(C2CC2)c2ccccc21,–,0.132% (inactive)
O=C(Cn1c2ccc(F)cc2c2nc3n(c(=O)c21)CCS3)N1CC=CC1,276 nM,–
O=C(O)Cn1c2ccccc2c2nc3n(c(=O)c21)CCS3,–,-8.34% (inactive)
CC1CCN(CCn2c3ccccc3c3nc4n(c(=O)c32)CCS4)CC1,–,-9.05% (inactive)
O=C(Cn1c2ccc(F)cc2c2nc3n(c(=O)c21)CCS3)N1CCCC1,298 nM,–
COC(=O)Cn1nc(-c2ccccc2)c2cccnc21,–,-41.1% (inactive)
CCc1nn(CC(=O)OC)c2ccccc12,–,6.18% (inactive)
COC(=O)Cn1nc(-c2cccc(F)c2)c2ccccc21,1170 nM,–
COC(=O)Cn1c2ccc(F)cc2c2nc3n(c(=O)c21)CCS3,2080 nM,–
O=C(Cn1c2ccc(F)cc2c2nc3n(c(=O)c21)CCS3)N1CCC(F)(F)CC1,391 nM,–
O=C(Cn1c2ccccc2c2nc3n(c(=O)c21)CCS3)N1CCCCC1,1250 nM,–
COC(=O)Cn1nc(-c2cccnc2)c2ccccc21,–,-23.4% (inactive)
CC1(O)CN(C(=O)Cn2c3ccccc3c3nc4n(c(=O)c32)CCS4)C1,–,-0.117% (inactive)
COC(=O)Cn1nc(C(C)(C)C)c2ccccc21,–,3% (inactive)
O=C(Cn1c2ccccc2c2nc3n(c(=O)c21)CCS3)N1CCC(F)(F)C1,3700 nM,–
O=C(Cn1c2ccccc2c2nc3n(c(=O)c21)CCS3)N1CCC(F)(F)CC1,1470 nM,–
O=C(Cn1c2ccccc2c2nc3n(c(=O)c21)CCS3)N1CC=CC1,821 nM,–
COC(=O)Cn1nc(-c2cccc(C)c2)c2ccccc21,646 nM,–
